CYP2C19 inhib: blockers of cytochrome P450 2C19 activity – biochemical, luminescence, ADME assay, primary screen | inhibition, % at 5 µM | P33261 | CYP2C19 Supersomes, luciferin-H EGE luminescence, 30 min | 96,000 compounds, 21% hits;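 active = CYP2C19 inhibition above a set limit at 5 µM in the primary screen, cut at about 50% in these data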;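 also: plate controls were negative control wells for no effect and 2.5 mM tranylcypromine positive control for full effect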
CYP2C9 act: human CYP2C9 activators, primary screen, biochemical, luminescence; Cytochrome P450 2C9 (Homo sapiens), P11712; recombinant CYP2C9, luciferin-H conversion; hits give high values; factor 1 = untreated enzyme, 0 = blocked; activation factor at 5 µM; 96,000 compounds, 1.4% hits;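 active = activation factor of 2 or more for CYP2C9 at a 5 µM dose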;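 also: 0 = sulfaphenazole-blocked wells and 1 = vehicle-only wells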
Target sequence (P11712 whole entry, looked up): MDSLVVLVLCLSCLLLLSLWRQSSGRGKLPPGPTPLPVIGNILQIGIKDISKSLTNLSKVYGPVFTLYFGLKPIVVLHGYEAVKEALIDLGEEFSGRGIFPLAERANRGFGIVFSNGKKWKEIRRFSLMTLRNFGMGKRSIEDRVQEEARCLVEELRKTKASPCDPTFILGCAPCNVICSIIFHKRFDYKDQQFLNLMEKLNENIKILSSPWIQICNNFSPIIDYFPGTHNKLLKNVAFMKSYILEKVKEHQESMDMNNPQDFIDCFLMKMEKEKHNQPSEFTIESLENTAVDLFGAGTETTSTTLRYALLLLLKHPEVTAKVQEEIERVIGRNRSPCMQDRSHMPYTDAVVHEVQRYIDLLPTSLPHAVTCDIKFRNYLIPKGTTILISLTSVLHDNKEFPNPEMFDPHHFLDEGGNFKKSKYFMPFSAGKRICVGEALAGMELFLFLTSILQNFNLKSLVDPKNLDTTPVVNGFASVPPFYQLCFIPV
CYP2C19 act: human CYP2C19 activators, primary screen, biochemical, luminescence; 96,000 tested, under 10 active; AID 1025, 2008; activation factor at 5 µM; Cytochrome P450 2C19 (Homo sapiens), P33261; recombinant CYP2C19, luciferin-H EGE luminescence; hits give high values; 0 = fully inhibited enzyme, 1 = untreated enzyme;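 active = activation factor of at least 2 at 5 µM in the primary screen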;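 also: 0 = wells with 2.5 mM tranylcypromine and 1 = vehicle-only wells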
E coli WT exp: growth inhibitors of wild-type E. coli, primary screen, strain BW25113, expanded library, OD600; OD600 absorbance; growth inhibition, % at 100 µM; 98,000 compounds, 0.15% hits; AID 710, 2007;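 active = growth inhibition above about 50% at one test dose, limit read from the data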;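 also: growth measured after 20 h incubation at 37 °C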
CYP2C9 inhib: blockers of cytochrome P450 2C9 activity – biochemical, luminescence, ADME assay, primary screen. P11712. CYP2C9 Supersomes, luciferin-H conversion. inhibition, % at 5 µM. 96,000 compounds, 20% hits;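 active = blocking of liver enzyme CYP2C9 beyond about 50% at 5 µM, limit read from the data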
Ecoli tolC: growth inhibitors of E. coli tolC mutant, primary screen, strain BW25113 ΔtolC::kan, 384-well; OD615; growth inhibition, % at 10 µM (by protocol); 65,000 compounds, 2.2% hits;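 active = growth inhibition at or above a cutoff equal to the mean over every tested compound plus 3 SD, cut at about 60% in these data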;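 also: growth measured after 20 h incubation at 37 °C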
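Doses: one dose of 10 µM final / Material: E. coli BW25113 ΔtolC::kan, tolC deletion mutant strain / Buffer or medium: LB with kanamycin 50 µg/mL / Evaluation: percent growth inhibition / Detection: optical density read at 615 nm / Incubation: 37 °C, 20 h exposure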
An asterisk follows results filed as active; . = no result given. Hits are enriched below; roughly 29% of the tested compounds scored in any of these assays.

SMILES	CYP2C19 inhib	CYP2C9 act	CYP2C19 act	E coli WT exp	CYP2C9 inhib	Ecoli tolC
O=C(NCCCNC(=O)c1cccs1)c1cccs1	27	0.6	0.7	9	42	-15
CC1(C)CC(=O)C(C(=O)CCCCC(=O)C2C(=O)CC(C)(C)CC2=O)C(=O)C1	-12	1.2	1.1	2	-19	-7
Cc1nn(CC(=O)Nc2ccc3c(c2)oc2ccccc23)c(=O)c2ccccc12	40	1	0.6	-4	1	-10
O=C(c1ccco1)N1CCN(C(=O)c2cc(-c3ccccn3)nc3ccccc23)CC1	1	1	1	3	4	-9
CN(C)S(=O)(=O)Oc1ccsc1C(=O)Nc1cccc(Cl)c1Cl	84*	0.3	0.2	-12	72*	.
Cn1c(=O)n(Cc2ccccc2)c(=O)c2c1nc1n2CCS1	57*	0.1	0.4	-4	85*	-2
O=C1C(Cl)=C(NCC2CCCO2)C(=O)N1c1cccc(Cl)c1Cl (stereo unspecified)	82*	0.5	0.2	8	46	.
CCOc1ccc(C2CC(c3cccc(OC)c3OC)n3nnnc3N2)cc1Cl (stereo unspecified)	98*	0.1	0	-3	89*	35
CCc1ccc(OC)c(S(=O)(=O)NCCOc2ccccc2)c1	75*	0.8	0.2	8	15	39
CCOC(=O)N1CCC(N2Cc3cccc(C(=O)NCc4ccc(OC)cc4)c3C2=O)CC1	.	.	.	.	.	-12
CCSc1nc(O)c(C2OC(=O)c3c2ccc(OC)c3OC)c(=O)n1CC (stereo unspecified)	15	0.8	0.8	5	18	-5
COC(=O)c1ccc(Oc2nc(C(N)=O)cc(-c3ccccc3)n2)cc1	5	0.9	1	-6	12	.
COc1ccc(S(=O)(=O)N2Cc3ccccc3CC2C(=O)Nc2nccs2)cc1OC (stereo unspecified)	86*	0.3	0.1	-9	69*	17
CC(=O)Nc1ccc(NC(=O)c2ccccc2N(C)S(C)(=O)=O)cc1	-16	1.1	1.2	7	-13	-8
COc1cc(C(=O)Nc2sc3c(c2C(=O)NCc2ccco2)CCCC3)cc(OC)c1OC	61*	0.2	0.4	-12	76*	.
CCCCS(=O)(=O)Nc1ccc(Cc2ccncc2)cc1	100*	0	0	16	100*	10
CC(C)c1ccccc1-n1c(SCC(=O)N2CCN(c3ccccc3)CC2)nnc1-c1cccnc1	55*	0.4	0.5	-5	56*	.
CCOC(=O)c1nnc(-c2ccccc2)nc1Sc1c(Cl)cccc1Cl	23	0.4	0.8	-11	58*	.
CCc1cccc(NC(=O)CN(c2ccc(OC)cc2)S(=O)(=O)c2c(C)n[nH]c2C)c1	88*	0.2	0.1	-15	78*	37
Cc1ccc(Cc2c(C)nc3nc(SCC(=O)NCc4ccco4)nn3c2C)cc1	28	0.4	0.7	6	56*	6
O=C(c1cccc(COc2ccc(Cl)cc2Cl)c1)N1CCN(c2ccccn2)CC1	54*	0.3	0.5	-37	70*	86*
Cc1nn(Cc2ccc([N+](=O)[O-])cc2)c(=O)n1N(C)c1ncc(C(F)(F)F)cc1Cl	43	1	0.6	-2	3	.
CC(C)NS(=O)(=O)c1ccc(OCC(=O)N(C)Cc2ccccc2)cc1	51*	0.7	0.5	-13	34	.
Cc1ccc(NC(=O)C(Cc2ccccc2)NC(=O)c2ccco2)cc1 (stereo unspecified)	21	0.8	0.8	-7	24	.
Cc1ccc(S(=O)(=O)NCCNc2ccc([N+](=O)[O-])cc2C(F)(F)F)cc1	49	0.2	0.5	1	77*	.
SMILES	CYP2C19 inhib	CYP2C9 act	CYP2C19 act	E coli WT exp	CYP2C9 inhib	Ecoli tolC
CCCCN1C(=O)/C(=C2\SC(N3CCCCC3)=NC2=O)c2ccccc21	53*	0.1	0.5	-8	90*	29
CCOC(=O)CSC1=Nc2ccccc2C2=NC(CC(=O)NCc3ccc(OC)cc3)C(=O)N12 (stereo unspecified)	.	.	.	-1	.	7
CC1CC(C)CN(C(=O)CN2CCN(Cc3ccc(Cl)cc3)C2=O)C1 (stereo unspecified)	37	1	0.6	-1	0	.
COc1cc(-c2noc(CCCC(=O)NC3CCCCC3)n2)cc(OC)c1OC	66*	0.9	0.3	9	9	.
CC(=O)Nc1cc(C(=O)N2CCCC2)ccc1S(=O)(=O)c1ccc(Cl)cc1	-3	0.9	1	0	6	.
COc1ccc(CNC(=O)CN(C(=O)c2ccc(CN3CCOCC3)o2)C2CCCC2)cc1	.	.	.	-4	.	-21
O=C(N/N=C\c1ccc(F)cc1)c1csnn1	16	0.9	0.8	10	11	.
CCC1CCCCN1C(=O)CSc1nnc(-c2cccc(Cl)c2)o1 (stereo unspecified)	98*	2.3*	0	-17	-128	34
CC(=O)c1ccc(NC(=O)C2CCN(S(=O)(=O)c3cccc4cccnc34)CC2)cc1	4	1.9	1	8	-86	10
CC(C(=O)N1CCCCC1)N1C(=O)c2ccccc2C1=O (stereo unspecified)	-10	1.1	1.1	3	-11	-1
CCOC(=O)C1=CN(C)C=C(C(=O)OCC)C1c1ccsc1	44	0.6	0.6	6	40	-2
O=C(O)C1C2C=CC(C2)C1C(=O)NCCc1cccc(Cl)c1 (stereo unspecified)	.	.	.	-5	.	-2
CCN(CCCNC(=O)CCNC(=O)Cn1ccc2ccccc2c1=O)c1ccccc1	68*	0.2	0.3	-2	77*	1
c1ccc(N2CCN(c3ncnc4scc(-c5cccs5)c34)CC2)cc1	96*	0	0	-12	97*	44
O=C(CN1CCN(Cc2ccccc2Cl)C1=O)NC1CCCCCC1	60*	1.8	0.4	5	-80	17
CCc1nnc(NC(=O)CSc2nnc(-c3ccoc3C)n2CC(C)C)s1	88*	0.1	0.1	-9	88*	9
CCCSc1nsc(NC(=O)C(c2ccccc2)c2ccccc2)n1	20	0.3	0.8	-5	73*	.
CCOC(=O)CCNC(C(=O)OCC)c1ccccc1 (stereo unspecified)	-7	1.1	1.1	-1	-14	.
c1ccc(COc2ccc(CNn3cnnc3)cc2)cc1	25	0.8	0.8	9	24	-12
O/N=C/c1cc(Cl)ccc1OCc1ccccc1Cl	21	0.4	0.8	-14	61*	.
CC(=O)N1CCc2cc(S(=O)(=O)NC(Cc3ccccc3)C(=O)NC3CCCCCC3)ccc21 (stereo unspecified)	35	0.5	0.7	0	53*	.
CC1CCCCN1C(=O)c1cc(F)c(F)cc1Cl (stereo unspecified)	41	1	0.6	-3	5	-6
